Experimental data published in ChEMBL document CHEMBL1127531, “Selective type IV phosphodiesterase inhibitors as antiasthmatic agents. The syntheses and biological activities of 3-(cyclopentyloxy)-4-methoxybenzamides and analogues” (J Med Chem, 1994).

Key:
[1] = species: Cavia porcellus; test: Inhibition of superoxide O2-generation from guinea pig peritoneal eosinophils; type: functional
Method in brief: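 Guinea pig peritoneal eosinophils (10^6/well) were incubated for 45 min at 37 °C in HBSS with p-iodonitrotetrazolium violet (0.5 mg/mL). Superoxide was measured as SOD-inhibitable dye reduction: cells were pelleted and dissolved overnight at room temperature in DMSO/0.6 M HCl, and absorbance was read at 492 nm.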

[2] = target: T1, Phosphodiesterase 4 (Homo sapiens, UniProt P27815+Q08499+Q07343+Q08493); test: Inhibition of guinea pig PDE IV; type: protein assay, Cavia porcellus; conditions: target entry is the homologue from another species
[3] = target: T2, Phosphodiesterase 4A (Sus scrofa, UniProt O77823); test: Inhibitory potency against pig aortic PDE IV
T2 sequence (O77823 whole entry): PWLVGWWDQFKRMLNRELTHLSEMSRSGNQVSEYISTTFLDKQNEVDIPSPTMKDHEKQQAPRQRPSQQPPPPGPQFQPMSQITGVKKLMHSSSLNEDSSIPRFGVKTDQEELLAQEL
Method in brief: (§1)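 Pig aortic PDE isozymes were separated by DEAE-trisacryl anion-exchange chromatography. PDE III was assayed in the presence of rolipram (10 µM) and PDE IV in the presence of siguazodan (10 µM) to exclude cross-contamination.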

[4] = tested on: Cavia porcellus; test: In vivo bronchodilator effect on histamine-induced bronchospasm in anaesthetized guinea pigs at 50 ug intravenous dose; type: functional
[5] = target: T1, Phosphodiesterase 4; test: Inhibition of solubilized eosinophil PDE IV; type: protein assay, Cavia porcellus
[6] = tested on: Cavia porcellus; test: In vivo bronchodilator effect on histamine-induced bronchospasm in anaesthetized guinea pigs at 100 ug intravenous dose; type: functional
[7] = target: Phosphodiesterase 1 (Sus scrofa); test: Inhibitory potency against pig aortic PDE I.
[8] = Inhibitory potency against pig aortic PDE III.; design: species or system Sus scrofa; method in brief: as §1
[9] = tested on: Cavia porcellus; test: In vivo bronchodilator effect on histamine-induced bronchospasm in anaesthetized guinea pigs at 200 ug intravenous dose; type: functional
[10] = tested on: Cavia porcellus; test: In vivo bronchodilator effect on histamine-induced bronchospasm in anaesthetized guinea pigs at 20 ug intravenous dose; type: functional
[11] = tested on: Cavia porcellus; test: In vivo bronchodilator effect on histamine-induced bronchospasm in anaesthetized guinea pigs at 10 ug intravenous dose; type: functional

SMILES	IC50 [3]	IC50 [8]	further results
COc1ccc(C(=O)Nc2ccccc2F)cc1OC1CCCC1	10.7 µM	> 1000 µM	IC50 [7]: > 1000 µM
COc1ccc(C(=O)Nc2ccc(F)cc2)cc1OC1CCCC1	> 1000 µM	> 1000 µM	IC50 [7]: > 1000 µM
COc1ccc(C(=O)Nc2cccc(C)c2)cc1OC1CCCC1	1 µM	> 200 µM	–
COC(=O)c1ccccc1NC(=O)c1ccc(OC)c(OC2CCCC2)c1	3 µM	> 40 µM	IC50 [7]: > 40 µM
COc1ccc(C(=O)Nc2nccs2)cc1OC1CCCC1	6.5 µM	–	–
COc1ccc(C(=O)Nc2c(F)cccc2F)cc1OC	0.9 µM	–	–
COc1ccc(C(=O)Nc2ccccc2Cl)cc1OC	0.65 µM	–	–
COc1ccc(C(=O)Nc2ncccn2)cc1OC1CCCC1	3.5 µM	–	–
COc1ccc(C(=O)Nc2c(F)cccc2F)cc1	37 µM	–	–
COc1ccc(C(=O)Nc2cccnc2)cc1OC1CCCC1	0.55 µM	–	–
COc1ccc(C(=O)Nc2c(Cl)cncc2Cl)cc1OC1CCCC1	–	–	IC50 [1]: 0.024 µM; Reduction [4]: 78%; Reduction [11]: 36%; Reduction [10]: 56%
COc1ccc(C(=O)Nc2cccc(Cl)c2Cl)cc1OC1CCCC1	> 200 µM	> 200 µM	IC50 [7]: > 200 µM
COc1ccc(C2CNC(=O)C2)cc1OC1CCCC1 (centres undefined) [ROLIPRAM]	–	–	IC50 [1]: 0.16 µM; Duration [4]: 38 min; Reduction [4]: 58%; Duration [11]: 15 min; Reduction [11]: 15%; Duration [10]: 29 min; Reduction [10]: 48%
COc1ccc(C(=O)Nc2ccccc2Cl)cc1OC(=O)c1ccccc1	> 1000 µM	–	–
COc1ccc(C(=O)Nc2ccc(C)cc2)cc1OC1CCCC1	> 200 µM	> 200 µM	IC50 [7]: > 200 µM
COc1ccc(C(=O)Nc2cccc(Cl)c2)cc1OC1CCCC1	1.3 µM	> 40 µM	IC50 [7]: > 40 µM
COc1ccc(C(=O)Nc2ccccc2O)cc1OC1CCCC1	1.3 µM	> 200 µM	IC50 [7]: > 200 µM
COc1ccc(C(=O)Nc2ccccc2)cc1OC1CCCC1	2.6 µM	> 1000 µM	IC50 [1]: > 10 µM; IC50 [2]: 2.566 µM; Duration [9]: 6 min; IC50 [5]: 0.145 µM; Reduction [10]: 32%

SMILES	IC50 [3]	IC50 [8]	further results
COc1ccc(C(=O)Nc2ccccc2C(=O)c2ccccc2)cc1OC1CCCC1	1.7 µM	> 40 µM	IC50 [7]: > 40 µM
O=C(Nc1c(F)cccc1F)c1cccc(OC2CCCC2)c1	15 µM	–	–
COc1ccc(C(=O)Nc2ccccc2C#N)cc1OC1CCCC1	2.5 µM	9.5 µM	–
COc1ccc(C(=O)Oc2c(Cl)cccc2Cl)cc1OC1CCCC1	> 1000 µM	–	–
COc1ccc(C(=O)Nc2ccccc2C(C)=O)cc1OC1CCCC1	1.2 µM	> 40 µM	–
COc1ccc(C(=O)Nc2c(F)c(F)nc(F)c2F)cc1OC1CCCC1	0.55 µM	–	–
COc1ccc(C(=O)Nc2ccccn2)cc1OC1CCCC1	1 µM	–	–
COc1ccc(C(=O)Nc2ccc(Cl)cc2)cc1OC1CCCC1	> 1000 µM	> 1000 µM	IC50 [7]: > 1000 µM
COc1ccc(C(=O)Nc2ccccc2C(F)(F)F)cc1OC1CCCC1	3.1 µM	> 1000 µM	IC50 [7]: > 1000 µM
COc1ccc(C(=O)Nc2ccccc2Cl)cc1OC(C)=O	70 µM	–	–
COc1ccc(C(=O)Nc2ccccc2SC)cc1OC1CCCC1	1.2 µM	> 200 µM	IC50 [7]: > 200 µM
COc1ccc(C(=O)Nc2c(C)nsc2Br)cc1OC1CCCC1	0.5 µM	–	–
COc1ccc(C(=O)Nc2ccncc2)cc1OC1CCCC1	0.8 µM	–	–
CCCOc1cc(C(=O)Nc2c(F)cccc2F)ccc1OC	1.6 µM	–	–
COc1ccc(C(=O)Nc2ccccc2Cl)cc1OC(=O)C1CCCC1	> 1000 µM	–	–
COc1ccc(C(=O)Nc2ccccc2Cl)cc1OC(=O)C(C)(C)C	> 1000 µM	–	–
COc1ccc(C(=O)NCc2ccccc2Cl)cc1OC1CCCC1	> 1000 µM	–	–
COc1ccc(C(=O)Nc2ncccc2C)cc1OC1CCCC1	3.1 µM	–	–

Continued by falling IC50 [3], values first:

IC50 [3]	IC50 [8]	SMILES	further results
0.5 µM	> 200 µM	COc1ccc(C(=O)Nc2cc(Cl)ccc2Cl)cc1OC1CCCC1	–
0.5 µM	–	COc1ccc(C(=O)Nc2c(C)nsc2C)cc1OC1CCCC1	–
0.45 µM	–	COc1ccc(C(=O)Nc2c(C)noc2C)cc1OC1CCCC1	–
0.4 µM	–	COc1ccc(C(=O)Nc2c(Cl)ncnc2Cl)cc1OC1CCCC1	–
0.4 µM	–	COc1ccc(C(=O)Nc2c(F)cccc2F)cc1OC1CCCCC1	–
0.4 µM	> 1000 µM	COc1ccc(C(=O)Nc2c(Br)cccc2Br)cc1OC1CCCC1	–
0.36 µM	–	COc1ccc(C(=O)Nc2ncccc2Cl)cc1OC1CCCC1	–
0.3 µM	> 1000 µM	COc1ccc(C(=O)Nc2ccccc2C)cc1OC1CCCC1	IC50 [7]: > 1000 µM
0.3 µM	–	CCCCOc1cc(C(=O)Nc2c(F)cccc2F)ccc1OC	–
0.25 µM	–	COc1ccc(C(=O)Nc2cnccn2)cc1OC1CCCC1	–
0.25 µM	> 200 µM	COc1ccc(C(=O)Nc2ccccc2[N+](=O)[O-])cc1OC1CCCC1	–
0.24 µM	> 1000 µM	COc1ccc(C(=O)Nc2c(F)cccc2Cl)cc1OC1CCCC1	IC50 [7]: > 1000 µM
0.2 µM	–	COc1ccc(C(=O)Nc2c(C)nsc2C#N)cc1OC1CCCC1	–
0.2 µM	–	COc1ccc(C(=S)Nc2ccccc2Cl)cc1OC1CCCC1	–
0.19 µM	> 200 µM	COc1ccc(C(=O)Nc2ccccc2Cl)cc1OC1CCCC1	IC50 [1]: 0.45 µM; IC50 [2]: 0.186 µM; IC50 [7]: > 200 µM; IC50 [5]: 0.051 µM; Duration [6]: 27 min; Reduction [6]: 43%
0.13 µM	> 1000 µM	COc1ccc(C(=O)Nc2ccccc2Br)cc1OC1CCCC1	IC50 [7]: > 1000 µM
0.12 µM	–	COc1ccc(C(=O)Nc2cnccc2Cl)cc1OC1CCCC1	–
0.1 µM	–	COc1ccc(C(=O)Nc2c(Cl)cncc2Cl)cc1OC	–

IC50 [3]	IC50 [8]	SMILES	further results
0.1 µM	> 200 µM	COc1ccc(C(=O)Nc2c(C)cccc2C)cc1OC1CCCC1	IC50 [1]: 0.17 µM; IC50 [2]: 0.106 µM; IC50 [5]: 0.065 µM; Duration [6]: 16 min; Reduction [6]: 24%
0.1 µM	–	COc1ccc(C(=O)Nc2c(F)c(F)nc(F)c2Cl)cc1OC1CCCC1	–
0.1 µM	> 1000 µM	COc1ccc(C(=O)Nc2c(C)cccc2Cl)cc1OC1CCCC1	IC50 [7]: > 1000 µM
0.085 µM	–	COc1ccc(C(=O)Nc2c(F)cnc(F)c2F)cc1OC1CCCC1	–
0.07 µM	> 1000 µM	COc1ccc(C(=O)Nc2c(F)cccc2F)cc1OC1CCCC1	IC50 [1]: 0.58 µM; IC50 [2]: 0.066 µM; Duration [9]: 48 min; IC50 [7]: > 1000 µM; IC50 [5]: 0.018 µM; Reduction [10]: 54%; Duration [6]: 18 min; Reduction [6]: 29%
0.07 µM	–	CCCCOc1cc(C(=O)Nc2c(Br)cncc2Br)ccc1OC	–
0.05 µM	–	COc1ccc(C(=O)Nc2c(Cl)cncc2Cl)cc1OC1CCCCC1	–
0.035 µM	–	COc1ccc(C(=O)Nc2c(C)cncc2C)cc1OC1CCCC1	–
0.023 µM	> 1000 µM	COc1ccc(C(=O)Nc2c(Cl)cccc2Cl)cc1OC1CCCC1	IC50 [1]: 0.53 µM; IC50 [2]: 0.023 µM; Duration [9]: 30 min; IC50 [5]: 0.005 µM; Reduction [10]: 55%; Duration [6]: 34 min; Reduction [6]: 48%
0.02 µM	–	COc1ccc(C(=O)Nc2c(Cl)c(F)nc(F)c2Cl)cc1OC1CCCC1	–
0.016 µM	–	COc1ccc(C(=O)Nc2ccncc2Cl)cc1OC1CCCC1	IC50 [1]: 0.03 µM; IC50 [2]: 0.016 µM; Duration [9]: 15 min; IC50 [5]: 0.002 µM; Reduction [10]: 26%
0.01 µM	–	COc1ccc(C(=O)Nc2c(Cl)cccc2Cl)cc1OC1CC2CCC1C2 (centres undefined)	–
0.008 µM	–	CCCCOc1cc(C(=O)Nc2c(Cl)cncc2Cl)ccc1OC	IC50 [1]: 0.48 µM; IC50 [2]: 0.0085 µM; Duration [9]: 32 min; IC50 [5]: 0.0025 µM; Reduction [10]: 78%; Duration [6]: 34 min; Reduction [6]: 52%
0.007 µM	–	COc1ccc(C(=O)Nc2c(Br)cncc2Br)cc1OC1CCCC1	–
0.002 µM	–	COc1ccc(C(=O)Nc2c(Cl)c[n+]([O-])cc2Cl)cc1OC1CCCC1	IC50 [1]: 0.3 µM; IC50 [2]: 0.0023 µM; Duration [4]: 18 min; Reduction [4]: 45%; IC50 [5]: 0.002 µM; Duration [6]: 39 min; Reduction [6]: 54%
0.001 µM	–	COc1ccc(C(=O)Nc2c(Cl)cncc2Cl)cc1OC1CC2CCC1C2 (racemic)	IC50 [1]: 0.022 µM; IC50 [2]: 0.0014 µM; Duration [4]: 29 min; Reduction [4]: 35%; IC50 [5]: 0.0005 µM; Duration [6]: 59 min; Reduction [6]: 80%
0.001 µM	–	COc1ccc(C(=O)Nc2c(Cl)cncc2Cl)cc1OC1CC2CCC1C2 (stereo in doubt; (-)16f)	–
0.001 µM	–	COc1ccc(C(=O)Nc2c(Cl)cncc2Cl)cc1OC1CC2CCC1C2 (stereo in doubt; (+)16g)	–
